# Screens deposited in PubChem by The Scripps Research Institute Molecular Screening Center.
# A selection: hits, their analogues and other compounds. The true share with any hit is near 2.7%.
# PAFAH1B2 FP inh = inhibitors of human PAFAH1B2. P68402. recombinant PAFAH1B2, FP-rhodamine activity probe, fluorescence polarization. inhibition, % at 3.39 µM. AID 492953. 340,000 compounds, 1.2% hits;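 active = inhibition above the mean of all tested compounds plus 3 SD, cut at about 24% in these data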
# Target sequence (P68402 whole entry, looked up): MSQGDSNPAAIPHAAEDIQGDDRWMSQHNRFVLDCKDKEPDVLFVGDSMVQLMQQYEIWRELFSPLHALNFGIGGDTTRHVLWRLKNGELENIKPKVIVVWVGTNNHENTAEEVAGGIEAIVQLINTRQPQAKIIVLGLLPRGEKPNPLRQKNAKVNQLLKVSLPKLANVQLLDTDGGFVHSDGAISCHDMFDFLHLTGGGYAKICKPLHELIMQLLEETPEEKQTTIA
# pPAFAH inh = pPAFAH (human) enzyme inhibition; recombinant pPAFAH, FP-rhodamine probe fluorescence polarization; inhibition, % at 3.39 µM; 330,000 compounds, 1.5% hits; AID 463082;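 active = inhibition above the mean inhibition across the screen plus 3 SD, cut at about 25% in these data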;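 also: inhibitors block binding of the rhodamine activity-based probe so polarization drops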
# PAFAH2 FP inh = PAFAH2 (human) inhibition; Q99487; recombinant PAFAH2, FP-rhodamine activity probe, fluorescence polarization; inhibition, % at 3.39 µM; 340,000 compounds, 0.99% hits; AID 492956;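 active = inhibition above the mean over all tested compounds plus 3 SD, cut at about 30% in these data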;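 also: inhibitors block probe labeling of enzyme so polarization drops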
# RBBP9 inhibitor = human RBBP9 hydrolase inhibition. O75884. recombinant RBBP9, FP-Rh probe fluorescence polarization. inhibition, % at 7.94 µM. 220,000 compounds, 0.2% hits. AID 1515;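 active = inhibition above the campaign mean of all tested compounds plus 3 SD, cut at about 14% in these data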
#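 Test system: recombinant human RBBP9; Timing: 30 min then 45 min, 25 °C; Detection: fluorescence polarization; Control set: RBBP9 with DMSO as uninhibited control, no-protein wells as full inhibition; Compound dosing: one concentration, 7.94 µM nominal, 0.794% DMSO; Probe or stimulus: FP-Rh activity-based probe, 375 nM before mixing.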
# PAFAH1B3 FP inh = blocks human PAF acetylhydrolase 1B catalytic subunit 3; Q15102; recombinant PAFAH1B3, FP-rhodamine probe, fluorescence polarization; inhibition, % at 3.39 µM; 340,000 compounds, 0.28% hits; AID 492972;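 active = inhibition above the screen-wide average of all tested compounds plus 3 SD, cut at about 25% in these data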
# Target sequence (Q15102 whole entry, looked up): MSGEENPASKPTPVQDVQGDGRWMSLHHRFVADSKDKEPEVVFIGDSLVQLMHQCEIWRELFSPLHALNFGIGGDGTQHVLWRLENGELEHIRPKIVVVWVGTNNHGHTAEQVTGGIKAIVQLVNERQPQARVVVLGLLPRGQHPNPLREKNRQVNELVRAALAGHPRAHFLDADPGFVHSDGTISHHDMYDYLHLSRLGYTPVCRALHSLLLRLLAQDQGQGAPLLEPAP
# RBBP9 confirm = confirmation of human RBBP9 inhibitors; shares compounds with RBBP9 inhibitor; recombinant RBBP9, FP-Rh probe fluorescence polarization; inhibition, % at 7.94 µM; 410 compounds, 36% hits;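 active = inhibition above the hit cutoff derived for the primary screen, cut at about 15% in these data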
# pPAFAH confirm = confirmation of human plasma PAF acetylhydrolase (pPAFAH) inhibitors | shares compounds with pPAFAH inh | recombinant pPAFAH, FP-Rh probe fluorescence polarization | inhibition, % at 3.39 µM | 2,300 compounds, 72% hits | AID 463230;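 active = mean inhibition of the triplicate above the hit cutoff set for the earlier primary screen, cut at about 25% in these data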
# A number is an active result; – = inactive; · = not tested or not shown.
SMILES,PAFAH1B2 FP inh,pPAFAH inh,PAFAH2 FP inh,RBBP9 inhibitor,PAFAH1B3 FP inh,pPAFAH confirm,others
CC1CCCC(NC(=O)COC(=O)Cc2ccccc2)C1C (stereo unspecified),–,40,–,–,–,39,
COC[C@]12CN(C)C3C4[C@H](OC)[C@H]1C3([C@@H](OC)C[C@H]2O)[C@@H]1C[C@@]2(O)[C@H](OC(=O)c3ccccc3)[C@@H]1[C@]4(OC(C)=O)[C@@H](O)[C@@H]2OC,·,–,·,·,·,·,
Nc1ccc(CCN2CCN(c3cccc(C(F)(F)F)c3)CC2)cc1,–,–,–,·,–,·,
CN1/C(=C\C=C2C(=O)NC(=S)NC2=O)C(C)(C)c2ccccc21,68,·,38,–,–,·,
O=C(c1ccc(Cl)cc1)C1CCCN(Cc2ccc3ncccc3c2)C1 (stereo unspecified),–,–,–,–,–,·,
Cc1ccc(N2C(=O)NC(=O)/C(=C/C=C/c3ccco3)C2=O)cc1,–,–,–,–,–,·,
CCC(C)c1ccc(N2C(=O)NC(=O)/C(=C/c3cccn3CCOc3ccc(C)cc3)C2=O)cc1 (stereo unspecified),–,28,–,–,–,·,
CC(C)c1ccc(N2C(=O)NC(=O)/C(=C/C=C/c3ccco3)C2=O)cc1,–,43,–,–,–,–,
CCN(CC)C(=O)c1ccc2c(c1)C1C(Cl)C(Sc3ccccc3[N+](=O)[O-])CC1C(C(=O)O)N2 (stereo unspecified),33,68,53,28,26,36,RBBP9 confirm=–
CCN1C[C@]2(C)CC[C@H](OC)[C@]34C2[C@H](OC(C)=O)[C@@]2(OCO[C@@]25C[C@H](OC)[C@H]2C[C@]3(O)C5[C@H]2OC)[C@@H]14,–,–,–,·,–,·,
O=C(N/N=C1/CN2CCC1CC2)c1cc2ccccc2cc1O,–,40,–,–,–,–,
CCCCOCCCN1C(C)=CC(=C2C(=O)NC(=S)NC2=O)C=C1C,–,–,–,–,–,·,
CC1(C)OC(c2ccccc2)=C/C(=C/C=C2C(=O)NC(=S)NC2=O)O1,·,–,·,–,·,·,
Cc1c(-c2cccc(Cl)c2)nc2ccccc2c1C(=O)N1CCC2(CC1)OCCO2,–,–,–,·,–,·,
c1cncc(CNCCN2CCNCC2)c1,–,·,–,·,–,·,
Cc1ccc2c(c1Cl)NC(C(=O)O)C1CC(Sc3ccccc3[N+](=O)[O-])C(Cl)C21 (stereo unspecified),–,49,43,–,–,42,
Cc1cc(C)c(N=Cc2c(O)[nH]c(=O)[nH]c2=O)c(C)c1,–,–,–,·,–,·,
Cc1cccc(N=Cc2c(O)n(-c3ccccc3C)c(=O)[nH]c2=O)c1,–,–,–,–,–,·,
FC(F)(F)c1ccc2c(c1)N(CCCN1CCN(CCCl)CC1)c1ccccc1S2,–,38,–,–,–,31,
CC(C)c1ccc(-n2c(O)c(/C=N/NC(=O)c3ccncc3)c(=O)[nH]c2=O)cc1,–,–,–,–,–,·,
O=C1NC(=O)N(Cc2ccc(F)cc2)C(=O)/C1=C\C=C\c1ccco1,30,36,–,–,–,–,
C(=NC12CN3CN(CN(C3)C1)C2)c1cccs1,–,–,–,–,–,·,
O=C1NC(=O)N(c2cccc(Br)c2)C(=O)/C1=C/c1ccsc1,–,–,–,–,–,·,
Cc1ccccc1-n1c(O)c(C=Nc2ccc(N(C)C)cc2)c(=O)[nH]c1=O,–,46,–,–,–,–,
COC(=O)C1=C(c2ccc(Cl)c(C(F)(F)F)c2)C[C@@H]2CC[C@H]1N2C(=O)NCc1cc(C)oc1C(F)(F)F,–,–,–,·,–,·,
O=c1[nH]c(=S)[nH]c(O)c1N=Nc1cc(S(=O)(=O)Nc2ccc(Cl)cc2)ccc1Cl,–,49,–,·,43,95,
CCCCCCCCN=Cc1c(O)[nH]c(=O)[nH]c1=O,·,62,·,–,·,–,
CC(C)c1ccc(-n2c(O)c(/C=N/NC(=O)c3ccccc3O)c(=O)[nH]c2=S)cc1,–,47,–,–,–,45,
CC[N+](C)(CC)CCCCOc1ccc2c(c1)C(=O)c1cc(OCCCC[N+](C)(CC)CC)ccc1-2,–,–,–,–,–,·,
C=CCn1c(O)c(C=Nc2ccc(N(CC)CC)cc2)c(=O)[nH]c1=O,–,43,–,–,–,–,
